These results are taken from ChEMBL document CHEMBL4406794, “N-(7-Cyano-6-(4-fluoro-3-(2-(3-(trifluoromethyl)phenyl)acetamido)phenoxy)benzo[d]thiazol-2-yl)cyclopropanecarboxamide (TAK-632) Analogues as Novel Necroptosis Inhibitors by Targeting Receptor-Interacting Protein Kinase 3 (RIPK3): Synthesis, Structure-Activity Relationships, and in Vivo Efficacy” (J Med Chem, 2019).

The source made the active and inactive calls. The calls are words filed in the database; no cut-off is given here.

The target in data set [1] is RAF proto-oncogene serine/threonine-protein kinase (Homo sapiens) (UniProt P04049). The data set is described as follows: Inhibition of wild-type human partial length RAF1 (I330 to T640 residues) expressed in bacterial expression system assessed as enzyme remaining activity at 1000 nM by Kinomescan method relative to control.
Data set [2] deals with Fibroblast growth factor receptor 3 (Homo sapiens) (UniProt P22607). The data set is described as follows: Inhibition of wild-type human partial length FGFR3 (R442 to S771 residues) expressed in bacterial expression assessed as enzyme remaining activity at 1000 nM by Kinomescan method relative to control.
In data set [3] the test system is Mus musculus. The data set is described as follows: Protection against TNFalpha/Z-VAD-fmk-induced C57BL/6J mouse model of systemic inflammatory response syndrome at 5 mg/kg, po administered via gavage 2 hrs prior to Z-VAD-fmk addition for 15 mins followed by TNFalpha stimulation for 1 hr and subsequent Z-VAD-fmk addition meaured up to 50 hrs post TNFalpha stimulation relative to control. Type of data set: functional. The method in brief:
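Overnight-fasted C57BL/6 female mice, n=10 per group. Test compound was given by oral gavage 2 h before mTNF-α. z-VAD-fmk (180 µg) was injected ip, then 15 min later mTNF-α in endotoxin-free PBS was injected iv (400 µg/kg). A second z-VAD-fmk dose (70 µg) was given ip 1 h after TNF. Body temperature and survival were followed against vehicle. One-way ANOVA was used.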

Data set [4] is described as follows: AUC (0 to t) in Sprague-Dawley rat at 1 mg/kg, iv by LC-tandem mass spectrometry analysis. It counts as ADME, organism-based. The conditions noted are these: in vivo. The method in brief: (§1)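 Male Sprague-Dawley rats dosed once i.v. at 1 mg/kg or intragastrically at 5 mg/kg. Compound dissolved in 5% DMSO, 10% Tween 80, 75% physiological saline at 0.2 and 1 mg/mL. Blood taken at several time points, plasma spun at 4 °C, stored at -80 °C, assayed by LC/MS/MS. Parameters from individual animals by noncompartmental analysis.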

Data set [5] is described as follows: Cmax in Sprague-Dawley rat at 5 mg/kg, po by LC-tandem mass spectrometry analysis. Type of data set: ADME, organism-based. More on the design: dose 5 mg/kg, route oral. The conditions noted are these: in vivo. The method, boiled down:
as §1

Data set [6] relates to Serine/threonine-protein kinase B-raf (Homo sapiens), P15056 [V600E]. The data set is described as follows: Inhibition of human partial length BRAF V600E mutant (S429 to E741 residues) expressed in mammalian expression system assessed as enzyme remaining activity at 1000 nM by Kinomescan method relative to control.
For data set [7], the target named is Platelet-derived growth factor receptor alpha (Homo sapiens) (UniProt P16234). The data set is described as follows: Inhibition of wild-type human partial length PDGFRA (V575 to D1002 residues) expressed in mammalian expression system assessed as enzyme remaining activity at 1000 nM by Kinomescan method relative to control.
For data set [8], the target named is T1, Receptor-interacting serine/threonine-protein kinase 1 (Homo sapiens, UniProt Q13546).
T1 sequence (Q13546 whole entry): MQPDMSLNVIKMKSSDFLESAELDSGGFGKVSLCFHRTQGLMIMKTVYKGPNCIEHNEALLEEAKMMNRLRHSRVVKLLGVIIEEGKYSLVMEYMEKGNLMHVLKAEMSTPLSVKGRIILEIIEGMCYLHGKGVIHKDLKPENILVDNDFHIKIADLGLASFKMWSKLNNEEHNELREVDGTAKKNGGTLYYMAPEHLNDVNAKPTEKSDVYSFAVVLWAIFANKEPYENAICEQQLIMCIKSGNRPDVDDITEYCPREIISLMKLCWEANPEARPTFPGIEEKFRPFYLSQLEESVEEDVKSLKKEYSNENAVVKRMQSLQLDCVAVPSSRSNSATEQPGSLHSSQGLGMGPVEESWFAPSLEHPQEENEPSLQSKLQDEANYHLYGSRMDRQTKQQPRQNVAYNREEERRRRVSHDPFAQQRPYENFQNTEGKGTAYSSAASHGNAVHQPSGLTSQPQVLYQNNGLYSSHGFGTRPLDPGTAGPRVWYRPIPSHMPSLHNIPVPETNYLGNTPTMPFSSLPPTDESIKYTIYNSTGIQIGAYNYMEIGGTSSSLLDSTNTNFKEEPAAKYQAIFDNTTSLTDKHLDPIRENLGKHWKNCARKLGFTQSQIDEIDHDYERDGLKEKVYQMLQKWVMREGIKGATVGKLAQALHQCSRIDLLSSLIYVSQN
The data set can be described thus: Binding affinity to wild-type human partial length RIPK1 (M1 to K305 residues) expressed in bacterial expression system at 5 uM after 1 hr by quantitative PCR based KINOMEscan assay.

For data set [9], the target named is Proto-oncogene tyrosine-protein kinase Src (Homo sapiens) (UniProt P12931). The data set is described as follows: Inhibition of wild-type human partial length SRC (L240 to L536 residues) expressed in bacterial expression system assessed as enzyme remaining activity at 1000 nM by Kinomescan method relative to control.
For data set [10], the target named is Cyclin-dependent kinase 7 (Homo sapiens) (UniProt P50613). The data set can be described thus: Inhibition of wild-type human full length CDK7 (M1 to L344 residues) expressed in mammalian expression system assessed as enzyme remaining activity at 1000 nM by Kinomescan method relative to control.
The target in data set [11] is Dual specificity mitogen-activated protein kinase kinase 2 (Homo sapiens) (UniProt P36507). The data set is described as follows: Inhibition of wild-type human full length MEK2 (M1 to V400 residues) expressed in mammalian expression system assessed as enzyme remaining activity at 1000 nM by Kinomescan method relative to control.
Data set [12] addresses Inhibitor of nuclear factor kappa-B kinase subunit beta (Homo sapiens) (UniProt O14920). The data set is described as follows: Inhibition of wild-type human full length IKK-beta (M1 to S756 residues) expressed in mammalian expression system assessed as enzyme remaining activity at 1000 nM by Kinomescan method relative to control.
In data set [13] the target is Glycogen synthase kinase-3 beta (Homo sapiens) (UniProt P49841). The data set is described as follows: Inhibition of wild-type human full length GSK3B (M1 to T433 residues) expressed in mammalian expression system assessed as enzyme remaining activity at 1000 nM by Kinomescan method relative to control.
The target of data set [14] is Epidermal growth factor receptor (Homo sapiens) (UniProt P00533). The data set is described as follows: Inhibition of wild-type human partial length EGFR (R669 to V1011 residues) expressed in bacterial expression system assessed as enzyme remaining activity at 1000 nM by Kinomescan method relative to control. The method in brief: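 KINOMEscan binding competition. […] Incubation was 1 h at room temperature with shaking, then bead wash and elution with 0.5 μM nonbiotinylated ligand for 30 min. Eluted kinase was quantified by qPCR. Compound was diluted from 40× DMSO stocks to 1000 nM final.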

Data set [15] concerns the target Receptor-interacting serine/threonine-protein kinase 3 (Homo sapiens, UniProt Q9Y572). The data set is described as follows: Inhibition of RIPK3 phosphorylation in TNFalpha/smac mimetic/Z-VAD-fmk stimulated human HT-29 cells at 1 uM treated prior to TNFalpha/smac mimetic/Z-VAD-fmk stimulation and measured after 2 to 4 hrs by SDS-PAGE based immunoblot assay. It counts as cell-based. Background: A western blot detects proteins with antibodies after separation by electrophoresis.

The subject of data set [16] is HT-29. The data set can be described thus: Cytoprotection against TNFalpha/cycloheximide/Z-VAD-fmk-induced necroptosis in human HT-29 cells at 3 uM treated prior to TNFalpha/cycloheximide/Z-VAD-fmk stimulation and measured after 12 hrs by cell-Titer Glo luminescent cell viability assay. Type of data set: functional, cell-based. The method in brief: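 HT-29 cells pretreated with compound at 3 μM or DMSO, then given TNF-α 20 ng/mL, cycloheximide 5 μg/mL and z-VAD-fmk 20 μM for 12 h. Viability read by CellTiter-Glo luminescence.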

Sequence of Proto-oncogene tyrosine-protein kinase Src (Homo sapiens) (P12931 2-536 limits assumed): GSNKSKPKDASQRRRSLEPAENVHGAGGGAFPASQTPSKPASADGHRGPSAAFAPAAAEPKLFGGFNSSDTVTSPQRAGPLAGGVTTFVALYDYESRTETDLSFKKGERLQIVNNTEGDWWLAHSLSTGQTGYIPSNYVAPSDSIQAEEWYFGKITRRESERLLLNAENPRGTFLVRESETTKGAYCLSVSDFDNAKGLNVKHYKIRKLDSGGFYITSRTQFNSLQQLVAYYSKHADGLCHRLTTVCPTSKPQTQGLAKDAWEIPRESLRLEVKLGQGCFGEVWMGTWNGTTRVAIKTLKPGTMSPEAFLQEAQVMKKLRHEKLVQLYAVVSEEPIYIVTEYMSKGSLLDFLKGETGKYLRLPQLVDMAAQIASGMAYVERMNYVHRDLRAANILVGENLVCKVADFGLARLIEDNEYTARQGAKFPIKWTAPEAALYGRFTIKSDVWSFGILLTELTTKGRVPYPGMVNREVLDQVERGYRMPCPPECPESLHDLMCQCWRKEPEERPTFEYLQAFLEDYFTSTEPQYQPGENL
Sequence of Fibroblast growth factor receptor 3 (Homo sapiens) (P22607 23-806 limits assumed): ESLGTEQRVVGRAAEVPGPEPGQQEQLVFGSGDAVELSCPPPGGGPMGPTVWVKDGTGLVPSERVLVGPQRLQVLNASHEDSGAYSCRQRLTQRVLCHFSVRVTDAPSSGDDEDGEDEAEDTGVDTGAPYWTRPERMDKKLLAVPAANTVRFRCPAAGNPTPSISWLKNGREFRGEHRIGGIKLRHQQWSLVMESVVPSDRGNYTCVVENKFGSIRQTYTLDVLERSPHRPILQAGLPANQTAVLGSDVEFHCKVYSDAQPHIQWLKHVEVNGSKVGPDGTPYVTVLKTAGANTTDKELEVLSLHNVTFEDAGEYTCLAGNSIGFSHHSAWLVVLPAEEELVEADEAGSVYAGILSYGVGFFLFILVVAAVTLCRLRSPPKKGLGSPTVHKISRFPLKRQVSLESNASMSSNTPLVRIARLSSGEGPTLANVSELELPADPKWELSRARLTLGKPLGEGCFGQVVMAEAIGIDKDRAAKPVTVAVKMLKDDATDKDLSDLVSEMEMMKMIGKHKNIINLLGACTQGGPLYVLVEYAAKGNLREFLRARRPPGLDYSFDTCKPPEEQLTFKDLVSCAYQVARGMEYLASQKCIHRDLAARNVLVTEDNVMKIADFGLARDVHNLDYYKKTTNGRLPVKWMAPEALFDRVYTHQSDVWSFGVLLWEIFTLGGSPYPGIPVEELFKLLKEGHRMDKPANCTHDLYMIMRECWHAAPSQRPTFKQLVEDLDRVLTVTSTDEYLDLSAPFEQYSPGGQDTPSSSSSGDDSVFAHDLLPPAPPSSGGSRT
Sequence of Glycogen synthase kinase-3 beta (Homo sapiens) (P49841 whole entry, looked up, the tested form may be a part): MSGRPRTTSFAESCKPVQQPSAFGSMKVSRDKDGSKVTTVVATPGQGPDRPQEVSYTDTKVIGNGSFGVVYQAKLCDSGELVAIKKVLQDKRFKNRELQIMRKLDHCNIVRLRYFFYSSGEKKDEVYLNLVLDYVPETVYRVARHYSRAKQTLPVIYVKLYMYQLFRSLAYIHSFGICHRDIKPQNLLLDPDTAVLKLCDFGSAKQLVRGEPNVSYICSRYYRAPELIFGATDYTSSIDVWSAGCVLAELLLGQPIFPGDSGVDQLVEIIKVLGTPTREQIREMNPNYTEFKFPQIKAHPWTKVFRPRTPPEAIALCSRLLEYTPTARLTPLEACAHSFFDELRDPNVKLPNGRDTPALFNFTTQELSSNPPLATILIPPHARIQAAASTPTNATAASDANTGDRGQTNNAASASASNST
Sequence of Epidermal growth factor receptor (Homo sapiens) (P00533 whole entry, the tested form may be a part): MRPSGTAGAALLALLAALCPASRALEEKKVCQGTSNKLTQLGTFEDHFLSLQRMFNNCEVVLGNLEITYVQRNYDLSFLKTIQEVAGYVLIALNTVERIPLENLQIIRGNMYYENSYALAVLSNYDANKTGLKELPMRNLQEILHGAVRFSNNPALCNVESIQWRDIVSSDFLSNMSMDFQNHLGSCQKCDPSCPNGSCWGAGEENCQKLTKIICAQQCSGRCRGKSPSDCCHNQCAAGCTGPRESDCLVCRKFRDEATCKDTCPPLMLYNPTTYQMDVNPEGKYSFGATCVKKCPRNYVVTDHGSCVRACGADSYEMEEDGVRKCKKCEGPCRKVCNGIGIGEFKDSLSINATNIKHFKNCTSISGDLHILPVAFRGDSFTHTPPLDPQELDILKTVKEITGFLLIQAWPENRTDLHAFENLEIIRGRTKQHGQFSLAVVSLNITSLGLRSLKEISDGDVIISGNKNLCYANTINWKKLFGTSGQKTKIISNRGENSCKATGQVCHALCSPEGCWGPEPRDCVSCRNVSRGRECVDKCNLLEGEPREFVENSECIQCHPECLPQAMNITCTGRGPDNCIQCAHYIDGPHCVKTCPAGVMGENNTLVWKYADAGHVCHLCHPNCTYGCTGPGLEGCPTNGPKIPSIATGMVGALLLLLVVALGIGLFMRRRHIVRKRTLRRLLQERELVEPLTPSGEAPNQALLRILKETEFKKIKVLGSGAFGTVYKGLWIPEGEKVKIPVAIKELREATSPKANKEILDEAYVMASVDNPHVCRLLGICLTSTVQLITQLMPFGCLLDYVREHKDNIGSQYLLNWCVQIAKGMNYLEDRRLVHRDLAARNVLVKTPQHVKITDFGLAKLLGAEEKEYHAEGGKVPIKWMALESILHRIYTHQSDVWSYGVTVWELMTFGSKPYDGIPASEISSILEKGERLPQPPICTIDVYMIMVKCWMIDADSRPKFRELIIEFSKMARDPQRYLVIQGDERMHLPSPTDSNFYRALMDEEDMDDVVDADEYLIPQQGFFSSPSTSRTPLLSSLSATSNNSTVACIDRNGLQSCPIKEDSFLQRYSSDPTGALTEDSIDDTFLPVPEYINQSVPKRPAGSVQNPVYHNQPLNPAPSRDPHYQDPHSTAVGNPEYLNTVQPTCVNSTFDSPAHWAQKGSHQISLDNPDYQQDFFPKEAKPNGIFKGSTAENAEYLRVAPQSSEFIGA
Sequence of Cyclin-dependent kinase 7 (Homo sapiens) (P50613 whole entry, the tested form may be a part): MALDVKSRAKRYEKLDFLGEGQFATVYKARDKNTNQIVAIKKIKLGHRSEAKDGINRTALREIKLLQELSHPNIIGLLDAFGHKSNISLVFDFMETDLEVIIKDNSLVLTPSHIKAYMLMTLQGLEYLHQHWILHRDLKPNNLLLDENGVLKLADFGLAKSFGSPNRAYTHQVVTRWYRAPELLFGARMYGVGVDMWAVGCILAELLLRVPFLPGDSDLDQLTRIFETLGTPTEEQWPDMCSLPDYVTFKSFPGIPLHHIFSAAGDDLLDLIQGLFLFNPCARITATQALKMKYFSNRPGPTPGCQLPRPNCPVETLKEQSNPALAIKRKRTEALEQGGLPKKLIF
Sequence of Dual specificity mitogen-activated protein kinase kinase 2 (Homo sapiens) (P36507 whole entry, the tested form may be a part): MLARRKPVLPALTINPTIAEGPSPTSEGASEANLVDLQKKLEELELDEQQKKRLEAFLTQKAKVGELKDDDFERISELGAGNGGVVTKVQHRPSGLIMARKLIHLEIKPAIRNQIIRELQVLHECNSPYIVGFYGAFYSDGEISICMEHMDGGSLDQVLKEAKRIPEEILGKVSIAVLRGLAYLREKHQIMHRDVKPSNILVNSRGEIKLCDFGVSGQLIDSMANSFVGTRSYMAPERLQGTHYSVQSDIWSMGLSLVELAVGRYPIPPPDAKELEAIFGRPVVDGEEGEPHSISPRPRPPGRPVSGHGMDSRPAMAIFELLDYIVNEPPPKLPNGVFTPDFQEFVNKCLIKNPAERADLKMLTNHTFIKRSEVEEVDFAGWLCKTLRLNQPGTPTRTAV
Sequence of Receptor-interacting serine/threonine-protein kinase 3 (Q9Y572 whole entry, looked up): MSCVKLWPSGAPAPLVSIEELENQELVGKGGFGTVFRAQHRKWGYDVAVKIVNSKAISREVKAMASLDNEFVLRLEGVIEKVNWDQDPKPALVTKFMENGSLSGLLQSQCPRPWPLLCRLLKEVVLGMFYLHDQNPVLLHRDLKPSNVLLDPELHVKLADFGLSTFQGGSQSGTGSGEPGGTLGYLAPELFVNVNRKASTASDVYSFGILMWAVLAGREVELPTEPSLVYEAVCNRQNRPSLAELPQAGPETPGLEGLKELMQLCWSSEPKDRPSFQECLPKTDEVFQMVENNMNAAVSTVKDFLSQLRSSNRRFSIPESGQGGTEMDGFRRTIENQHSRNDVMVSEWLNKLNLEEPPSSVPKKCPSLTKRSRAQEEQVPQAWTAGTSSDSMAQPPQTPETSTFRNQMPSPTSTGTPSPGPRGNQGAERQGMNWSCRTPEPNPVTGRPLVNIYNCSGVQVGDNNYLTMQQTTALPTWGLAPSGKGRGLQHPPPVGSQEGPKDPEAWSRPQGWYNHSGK
Sequence of RAF proto-oncogene serine/threonine-protein kinase (Homo sapiens) (P04049 whole entry, the tested form may be a part): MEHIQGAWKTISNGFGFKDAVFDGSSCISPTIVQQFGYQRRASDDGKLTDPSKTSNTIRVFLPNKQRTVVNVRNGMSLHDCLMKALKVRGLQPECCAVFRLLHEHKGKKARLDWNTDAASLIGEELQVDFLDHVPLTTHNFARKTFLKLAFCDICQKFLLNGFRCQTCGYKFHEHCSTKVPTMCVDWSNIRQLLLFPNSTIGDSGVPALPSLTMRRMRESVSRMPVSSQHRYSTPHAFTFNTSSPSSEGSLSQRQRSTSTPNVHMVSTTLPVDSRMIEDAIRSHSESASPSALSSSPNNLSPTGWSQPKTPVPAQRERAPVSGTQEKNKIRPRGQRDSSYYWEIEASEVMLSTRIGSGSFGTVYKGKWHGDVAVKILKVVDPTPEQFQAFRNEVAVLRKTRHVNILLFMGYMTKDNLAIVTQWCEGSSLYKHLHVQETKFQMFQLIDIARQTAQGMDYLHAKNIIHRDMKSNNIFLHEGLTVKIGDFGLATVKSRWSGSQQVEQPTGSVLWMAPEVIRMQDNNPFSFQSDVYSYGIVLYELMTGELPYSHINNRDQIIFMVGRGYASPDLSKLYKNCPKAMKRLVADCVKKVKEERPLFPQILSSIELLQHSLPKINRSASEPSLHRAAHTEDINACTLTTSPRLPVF

By AUC(0-t) is commonly meant the area under the concentration-time curve up to a stated or last time point. As a reminder, the Cmax is the maximum level reached in the sampled fluid or tissue. `O=C(Nc1cccc(Br)c1)Nc1cc(Oc2ccc3nc(NC(=O)C4CC4)sc3c2)ccc1F`: the Activity in data set [1] was 13%; in data set [2], 62%; in data set [3], 90%; in [6], 1.8%; in data set [7], 5.3%; in data set [8] it was “Not Active”. The Activity was found to be 0% in data set [9]; 81% in [10]; 83% in data set [11]; 97% in data set [12]; 100% in [13]; 33% in data set [14]. The same compound had an AUC(0-t) in [4] of 5560 ng·h/mL. This compound displayed a Cmax in data set [5] of 345 ng/mL. Besides, in [15], the inhibition result is “Active”. The outcome in data set [16] was Active.
